Measured values collected from several papers.
Lines come from different studies, so protocols differ.
Target: Mitogen-activated protein kinase kinase kinase kinase 5 (MAP4K5, Homo sapiens, UniProt Q9Y4K4)

| test | setting | quantity | value | Structure (SMILES) |
| --- | --- | --- | --- | --- |
| cell-free assay | 0.5 µM | remaining signal | 97.4% | COc1ccc(COc2ccc(Cc3cnc(N)nc3N)cc2OC)cc1 |
| enzyme activity, inhibitor | 1 µM | activity vs control | 87% | COc1cc(/C=C/C(=O)CC(=O)/C=C/c2ccc(O)c(OC)c2)ccc1O |
| cell-free assay, competition with immobilised ligand | 1 µM | remaining binding | 95% | CCCOc1ccc([C@@H]2[C@@H](C(=O)O)[C@H](c3ccc4c(c3)OCO4)CN2CC(=O)Nc2c(CC)cccc2CC)cc1 |
| enzyme activity, inhibitor | 1 µM | remaining activity | 113% | COc1cc(Cl)c(C(=O)N[C@@H](CN[C@H]2CC[C@@H](N)CC2)Cc2ccc(C#N)cc2)cc1-c1ccc(CN[C@H](C)c2ccc(C)cc2)o1 |
| binding, competition with immobilised ligand | 1 µM | remaining binding | 75% | Cc1nc(N2CC[C@@H](O)C2)ncc1-c1cc(C(F)(F)F)cc2[nH]ncc12 |
| enzyme activity, inhibitor | 10 µM | remaining activity | 98.4% | Cc1sc(C(=O)NC2COC2)cc1-n1cc(NC(=O)Nc2c(F)cccc2Cl)cn1 |
| enzyme activity, inhibitor, radiometric | 1 µM | remaining activity | 46% | COc1cc(Nc2cnc(C#N)c(O[C@H](C)CN(C)C)n2)ncc1-c1cnn(C)c1 |
| enzyme activity, inhibitor, radiometric | 1 µM | inhibition | 89% | CNC(=O)c1cc2c(Oc3ccc(NC(=O)C4(C(=O)Nc5ccc(F)cc5)CC4)cc3)ccnc2cc1OC |
| enzyme activity, inhibitor | 1 µM | inhibition | 38% | COc1cc2ncnc(Nc3ccc(Oc4ccccc4)cc3C)c2cc1OC |
| cell-free assay | 0.5 µM | remaining signal | 7.61% | N#CCCc1ccc2c(c1)-c1[nH]c3ccc([N+](=O)[O-])cc3c1CC(=O)N2 |
| binding | 1 µM | remaining binding | 100% | COc1ccnn2ncc(-c3ccnc(N(C)C)n3)c12 |
| cell-free assay | 0.5 µM | remaining signal | 97% | Cc1ccc(NC(=O)c2ccc(CN3CCN(C)CC3)cc2)cc1Nc1nc(-c2cccnc2)cs1 |
| cell-free assay, competition with immobilised ligand | 0.1 µM | remaining binding | 100% | C[C@@H]1CN(c2cc(-c3n[nH]c4ccc(OC5(C)CC5)cc34)ncn2)C[C@H](C)O1 |
| enzyme activity, inhibitor, radiometric | 5 µM | activity vs control | 74% | FC(F)(F)Oc1cccc(-c2cnc3ccc(-c4ccncc4)nn23)c1 |
| cell-free assay, competition with immobilised ligand | 0.1 µM | remaining binding | 91% | COCCOc1nc(-c2ccc(Cl)nc2)nc2c1CN(C(=O)c1ncn3ccccc13)CC2 |
| cell-free assay, inhibitor | 20 µM | remaining signal | 0% | Nc1ncnc2occ(-c3ccc(NC(=O)Nc4cc(C(F)(F)F)ccc4F)cc3)c12 |
| cell-free assay, competition with immobilised ligand | 1 µM | remaining binding | 88% | CNC(=O)Nc1ccc2c(c1)CC[C@@]21OC(=O)N(CC(=O)N(Cc2ccc(F)cc2)[C@@H](C)C(F)(F)F)C1=O |
| enzyme activity, inhibitor, radiometric | 1 µM | remaining activity | 87% | CC(C)(C)c1nc2c(s1)c1nc(N)ncc1c1ccc(NS(=O)(=O)c3c(F)cccc3F)c(F)c12 |
